Experiment: Causally related adverse events, phase Ia/Ib study in patients with solid tumors
Assay type: in vivo, human
Outline: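 Expansion cohorts received nanosuspension at 100 mg once daily. The safety set was all patients given ≥1 dose, classified by the treatment actually received. Treatment was delayed or reduced for grade ≥3 or clinically significant nonhematologic toxicity.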

Cc1cc(-c2nnc(N)nc2-c2ccc(F)cc2)cc(Cl)n1 [AZD4635]
Causally related AE grade ≥3: ALT increased (CRC IO-naïve): 0 n (%) | Causally related AE grade ≥3: Abdominal pain (CRC IO-naïve): 0 n (%) | Causally related AE grade ≥3: Anemia (CRC IO-naïve): 0 n (%) | Causally related AE grade ≥3: Arthralgia (CRC IO-naïve): 0 n (%) | Causally related AE grade ≥3: Blood creatinine increased (CRC IO-naïve): 0 n (%) | Causally related AE grade ≥3: CRP increased (CRC IO-naïve): 0 n (%) | Causally related AE grade ≥3: Dermatitis psoriasiform (CRC IO-naïve): 0 n (%) | Causally related AE grade ≥3: Diarrhea (CRC IO-naïve): 0 n (%) | Causally related AE grade ≥3: Dizziness (CRC IO-naïve): 0 n (%) | Causally related AE grade ≥3: Dyspnea (CRC IO-naïve): 0 n (%) | Causally related AE grade ≥3: Fatigue (CRC IO-naïve): 1 (4.0) n (%) | Causally related AE grade ≥3: Headache (CRC IO-naïve): 0 n (%) | Causally related AE grade ≥3: Hyperglycemia (CRC IO-naïve): 0 n (%) | Causally related AE grade ≥3: Hypertension (CRC IO-naïve): 0 n (%) | Causally related AE grade ≥3: Hypophosphatemia (CRC IO-naïve): 0 n (%) | Causally related AE grade ≥3: Insomnia (CRC IO-naïve): 0 n (%) | Causally related AE grade ≥3: Lipase increased (CRC IO-naïve): 0 n (%) | Causally related AE grade ≥3: Lymphocyte count decreased (CRC IO-naïve): 0 n (%) | Causally related AE grade ≥3: Myositis (CRC IO-naïve): 0 n (%) | Causally related AE grade ≥3: Nausea (CRC IO-naïve): 0 n (%) | Causally related AE grade ≥3: Neutrophil count decreased (CRC IO-naïve): 0 n (%) | Causally related AE grade ≥3: Obliterative bronchiolitis (CRC IO-naïve): 0 n (%) | Causally related AE grade ≥3: Rash (CRC IO-naïve): 0 n (%) | Causally related AE grade ≥3: Sudden death (CRC IO-naïve): 1 (4.0) n (%) | Causally related AE grade ≥3: Type I diabetes mellitus (CRC IO-naïve): 0 n (%) | Causally related AE grade ≥3: Vomiting (CRC IO-naïve): 1 (4.0) n (%) | ≥Grade 3 causally related AE (CRC IO-naïve): 3 (12.0) n (%) | Causally related AE grade ≥3: ALT increased (NSCLC Post-IO): 0 n (%) | Causally related AE grade ≥3: Abdominal pain (NSCLC Post-IO): 0 n (%) | Causally related AE grade ≥3: Anemia (NSCLC Post-IO): 0 n (%) | Causally related AE grade ≥3: Arthralgia (NSCLC Post-IO): 0 n (%) | Causally related AE grade ≥3: Blood creatinine increased (NSCLC Post-IO): 0 n (%) | Causally related AE grade ≥3: CRP increased (NSCLC Post-IO): 0 n (%) | Causally related AE grade ≥3: Dermatitis psoriasiform (NSCLC Post-IO): 0 n (%) | Causally related AE grade ≥3: Diarrhea (NSCLC Post-IO): 0 n (%) | Causally related AE grade ≥3: Dizziness (NSCLC Post-IO): 0 n (%) | Causally related AE grade ≥3: Dyspnea (NSCLC Post-IO): 0 n (%) | Causally related AE grade ≥3: Fatigue (NSCLC Post-IO): 1 (5.9) n (%) | Causally related AE grade ≥3: Headache (NSCLC Post-IO): 0 n (%) | Causally related AE grade ≥3: Hyperglycemia (NSCLC Post-IO): 0 n (%) | Causally related AE grade ≥3: Hypertension (NSCLC Post-IO): 0 n (%) | Causally related AE grade ≥3: Hypophosphatemia (NSCLC Post-IO): 0 n (%) | Causally related AE grade ≥3: Insomnia (NSCLC Post-IO): 0 n (%) | Causally related AE grade ≥3: Lipase increased (NSCLC Post-IO): 0 n (%) | Causally related AE grade ≥3: Lymphocyte count decreased (NSCLC Post-IO): 0 n (%) | Causally related AE grade ≥3: Myositis (NSCLC Post-IO): 0 n (%) | Causally related AE grade ≥3: Nausea (NSCLC Post-IO): 0 n (%) | Causally related AE grade ≥3: Neutrophil count decreased (NSCLC Post-IO): 0 n (%) | Causally related AE grade ≥3: Obliterative bronchiolitis (NSCLC Post-IO): 0 n (%) | Causally related AE grade ≥3: Rash (NSCLC Post-IO): 0 n (%) | Causally related AE grade ≥3: Sudden death (NSCLC Post-IO): 0 n (%) | Causally related AE grade ≥3: Type I diabetes mellitus (NSCLC Post-IO): 0 n (%) | Causally related AE grade ≥3: Vomiting (NSCLC Post-IO): 0 n (%) | ≥Grade 3 causally related AE (NSCLC Post-IO): 1 (5.9) n (%) | Causally related AE grade ≥3: ALT increased (Other IO-naïve): 0 n (%) | Causally related AE grade ≥3: Abdominal pain (Other IO-naïve): 1 (5.3) n (%) | Causally related AE grade ≥3: Anemia (Other IO-naïve): 0 n (%) | Causally related AE grade ≥3: Arthralgia (Other IO-naïve): 0 n (%) | Causally related AE grade ≥3: Blood creatinine increased (Other IO-naïve): 0 n (%) | Causally related AE grade ≥3: CRP increased (Other IO-naïve): 0 n (%) | Causally related AE grade ≥3: Dermatitis psoriasiform (Other IO-naïve): 0 n (%) | Causally related AE grade ≥3: Diarrhea (Other IO-naïve): 1 (5.3) n (%) | Causally related AE grade ≥3: Dizziness (Other IO-naïve): 0 n (%) | Causally related AE grade ≥3: Dyspnea (Other IO-naïve): 0 n (%) | Causally related AE grade ≥3: Fatigue (Other IO-naïve): 2 (10.5) n (%) | Causally related AE grade ≥3: Headache (Other IO-naïve): 0 n (%) | Causally related AE grade ≥3: Hyperglycemia (Other IO-naïve): 0 n (%) | Causally related AE grade ≥3: Hypertension (Other IO-naïve): 2 (10.5) n (%) | Causally related AE grade ≥3: Hypophosphatemia (Other IO-naïve): 0 n (%) | Causally related AE grade ≥3: Insomnia (Other IO-naïve): 0 n (%) | Causally related AE grade ≥3: Lipase increased (Other IO-naïve): 0 n (%) | Causally related AE grade ≥3: Lymphocyte count decreased (Other IO-naïve): 0 n (%) | Causally related AE grade ≥3: Myositis (Other IO-naïve): 0 n (%) | Causally related AE grade ≥3: Nausea (Other IO-naïve): 0 n (%) | Causally related AE grade ≥3: Neutrophil count decreased (Other IO-naïve): 0 n (%) | Causally related AE grade ≥3: Obliterative bronchiolitis (Other IO-naïve): 0 n (%) | Causally related AE grade ≥3: Rash (Other IO-naïve): 0 n (%) | Causally related AE grade ≥3: Sudden death (Other IO-naïve): 0 n (%) | Causally related AE grade ≥3: Type I diabetes mellitus (Other IO-naïve): 0 n (%) | Causally related AE grade ≥3: Vomiting (Other IO-naïve): 0 n (%) | ≥Grade 3 causally related AE (Other IO-naïve): 5 (26.3) n (%) | Causally related AE grade ≥3: ALT increased (Other Post-IO): 0 n (%) | Causally related AE grade ≥3: Abdominal pain (Other Post-IO): 0 n (%) | Causally related AE grade ≥3: Anemia (Other Post-IO): 1 (4.8) n (%) | Causally related AE grade ≥3: Arthralgia (Other Post-IO): 0 n (%) | Causally related AE grade ≥3: Blood creatinine increased (Other Post-IO): 0 n (%) | Causally related AE grade ≥3: CRP increased (Other Post-IO): 0 n (%) | Causally related AE grade ≥3: Dermatitis psoriasiform (Other Post-IO): 0 n (%) | Causally related AE grade ≥3: Diarrhea (Other Post-IO): 0 n (%) | Causally related AE grade ≥3: Dizziness (Other Post-IO): 0 n (%) | Causally related AE grade ≥3: Dyspnea (Other Post-IO): 1 (4.8) n (%) | Causally related AE grade ≥3: Fatigue (Other Post-IO): 1 (4.8) n (%) | Causally related AE grade ≥3: Headache (Other Post-IO): 0 n (%) | Causally related AE grade ≥3: Hyperglycemia (Other Post-IO): 0 n (%) | Causally related AE grade ≥3: Hypertension (Other Post-IO): 0 n (%) | Causally related AE grade ≥3: Hypophosphatemia (Other Post-IO): 0 n (%) | Causally related AE grade ≥3: Insomnia (Other Post-IO): 0 n (%) | Causally related AE grade ≥3: Lipase increased (Other Post-IO): 0 n (%) | Causally related AE grade ≥3: Lymphocyte count decreased (Other Post-IO): 1 (4.8) n (%) | Causally related AE grade ≥3: Myositis (Other Post-IO): 0 n (%) | Causally related AE grade ≥3: Nausea (Other Post-IO): 0 n (%) | Causally related AE grade ≥3: Neutrophil count decreased (Other Post-IO): 0 n (%) | Causally related AE grade ≥3: Obliterative bronchiolitis (Other Post-IO): 0 n (%) | Causally related AE grade ≥3: Rash (Other Post-IO): 0 n (%) | Causally related AE grade ≥3: Sudden death (Other Post-IO): 0 n (%) | Causally related AE grade ≥3: Type I diabetes mellitus (Other Post-IO): 0 n (%) | Causally related AE grade ≥3: Vomiting (Other Post-IO): 0 n (%) | ≥Grade 3 causally related AE (Other Post-IO): 1 (4.8) n (%) | Causally related AE grade ≥3: ALT increased (Total): 0 n (%) | Causally related AE grade ≥3: Abdominal pain (Total): 2 (1.4) n (%) | Causally related AE grade ≥3: Anemia (Total): 4 (2.7) n (%) | Causally related AE grade ≥3: Arthralgia (Total): 1 (0.7) n (%) | Causally related AE grade ≥3: Blood creatinine increased (Total): 0 n (%) | Causally related AE grade ≥3: CRP increased (Total): 1 (0.7) n (%) | Causally related AE grade ≥3: Dermatitis psoriasiform (Total): 0 n (%) | Causally related AE grade ≥3: Diarrhea (Total): 1 (0.7) n (%) | Causally related AE grade ≥3: Dizziness (Total): 0 n (%) | Causally related AE grade ≥3: Dyspnea (Total): 1 (0.7) n (%) | Causally related AE grade ≥3: Fatigue (Total): 6 (4.1) n (%) | Causally related AE grade ≥3: Headache (Total): 1 (0.7) n (%) | Causally related AE grade ≥3: Hyperglycemia (Total): 0 n (%) | Causally related AE grade ≥3: Hypertension (Total): 2 (1.4) n (%) | Causally related AE grade ≥3: Hypophosphatemia (Total): 0 n (%) | Causally related AE grade ≥3: Insomnia (Total): 1 (0.7) n (%) | Causally related AE grade ≥3: Lipase increased (Total): 0 n (%) | Causally related AE grade ≥3: Lymphocyte count decreased (Total): 1 (0.7) n (%) | Causally related AE grade ≥3: Myositis (Total): 0 n (%) | Causally related AE grade ≥3: Nausea (Total): 1 (0.7) n (%) | Causally related AE grade ≥3: Neutrophil count decreased (Total): 0 n (%) | Causally related AE grade ≥3: Obliterative bronchiolitis (Total): 0 n (%) | Causally related AE grade ≥3: Rash (Total): 0 n (%) | Causally related AE grade ≥3: Sudden death (Total): 1 (0.7) n (%) | Causally related AE grade ≥3: Type I diabetes mellitus (Total): 0 n (%) | Causally related AE grade ≥3: Vomiting (Total): 2 (1.4) n (%) | ≥Grade 3 causally related AE (Total): 19 (12.9) n (%) | Treatment-related AEs of grade 3 or greater severity, patients (all tumor cohorts): 12.9% | Causally related AE grade ≥3: ALT increased (mCRPC IO-naïve): 0 n (%) | Causally related AE grade ≥3: Abdominal pain (mCRPC IO-naïve): 1 (1.5) n (%) | Causally related AE grade ≥3: Anemia (mCRPC IO-naïve): 3 (4.6) n (%) | Causally related AE grade ≥3: Arthralgia (mCRPC IO-naïve): 1 (1.5) n (%) | Causally related AE grade ≥3: Blood creatinine increased (mCRPC IO-naïve): 0 n (%) | Causally related AE grade ≥3: CRP increased (mCRPC IO-naïve): 1 (1.5) n (%) | Causally related AE grade ≥3: Dermatitis psoriasiform (mCRPC IO-naïve): 0 n (%) | Causally related AE grade ≥3: Diarrhea (mCRPC IO-naïve): 0 n (%) | Causally related AE grade ≥3: Dizziness (mCRPC IO-naïve): 0 n (%) | Causally related AE grade ≥3: Dyspnea (mCRPC IO-naïve): 0 n (%) | Causally related AE grade ≥3: Fatigue (mCRPC IO-naïve): 1 (1.5) n (%) | Causally related AE grade ≥3: Headache (mCRPC IO-naïve): 1 (1.5) n (%) | Causally related AE grade ≥3: Hyperglycemia (mCRPC IO-naïve): 0 n (%) | Causally related AE grade ≥3: Hypertension (mCRPC IO-naïve): 0 n (%) | Causally related AE grade ≥3: Hypophosphatemia (mCRPC IO-naïve): 0 n (%) | Causally related AE grade ≥3: Insomnia (mCRPC IO-naïve): 1 (1.5) n (%) | Causally related AE grade ≥3: Lipase increased (mCRPC IO-naïve): 0 n (%) | Causally related AE grade ≥3: Lymphocyte count decreased (mCRPC IO-naïve): 0 n (%) | Causally related AE grade ≥3: Myositis (mCRPC IO-naïve): 0 n (%) | Causally related AE grade ≥3: Nausea (mCRPC IO-naïve): 1 (1.5) n (%) | Causally related AE grade ≥3: Neutrophil count decreased (mCRPC IO-naïve): 0 n (%) | Causally related AE grade ≥3: Obliterative bronchiolitis (mCRPC IO-naïve): 0 n (%) | Causally related AE grade ≥3: Rash (mCRPC IO-naïve): 0 n (%) | Causally related AE grade ≥3: Sudden death (mCRPC IO-naïve): 0 n (%) | Causally related AE grade ≥3: Type I diabetes mellitus (mCRPC IO-naïve): 0 n (%) | Causally related AE grade ≥3: Vomiting (mCRPC IO-naïve): 1 (1.5) n (%) | ≥Grade 3 causally related AE (mCRPC IO-naïve): 9 (13.8) n (%) | Tolerability (monotherapy and in combination with durvalumab, all patients): well tolerated
